Test [1] addresses T1, Nonstructural protein 5A (Hepatitis C virus) (UniProt Q5L478).
T1 sequence (whole entry): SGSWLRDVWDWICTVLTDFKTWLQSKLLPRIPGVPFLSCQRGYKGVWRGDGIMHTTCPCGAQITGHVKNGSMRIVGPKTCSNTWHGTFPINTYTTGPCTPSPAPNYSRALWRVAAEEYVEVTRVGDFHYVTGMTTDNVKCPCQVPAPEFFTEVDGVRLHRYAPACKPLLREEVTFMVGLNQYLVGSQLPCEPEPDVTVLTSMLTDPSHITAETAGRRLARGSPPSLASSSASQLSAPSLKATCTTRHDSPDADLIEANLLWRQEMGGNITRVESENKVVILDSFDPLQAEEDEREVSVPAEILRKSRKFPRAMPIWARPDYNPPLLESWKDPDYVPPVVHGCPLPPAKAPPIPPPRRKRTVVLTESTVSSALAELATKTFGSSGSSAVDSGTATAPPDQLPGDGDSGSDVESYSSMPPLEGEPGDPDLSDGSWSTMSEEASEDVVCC
Description: Inhibition of HCV GT1a NS5A assessed as suppression of replicon RNA level by real-time PCR analysis. Particulars: Hepatitis C virus subtype 1a. On the technique in general: Replicon systems follow genome replication, usually without infectious particles.

Test [2] concerns the target T1, Nonstructural protein 5A (Hepatitis C virus). Briefly: Inhibition of HCV GT2b NS5A assessed as suppression of replicon RNA level by real-time PCR analysis. Particulars: Hepatitis C virus subtype 2b. The method in brief:
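GT2b replicon, which carries the naturally occurring NS5A 31M resistance-associated variant; potency given as EC90 in nM.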

Test [3] concerns T2, Nonstructural protein 5A (Hepatitis C virus), Q5L478 [Y93H].
T2 sequence (whole entry): T1 sequence (whole entry) with Y93H
Description: Inhibition of HCV GT1a NS5A Y93H mutant assessed as suppression of replicon RNA level by real-time PCR analysis. Particulars: Hepatitis C virus subtype 1a.

Test [4] addresses T1, Nonstructural protein 5A (Hepatitis C virus). Briefly: Inhibition of HCV GT3a NS5A assessed as suppression of replicon RNA level by real-time PCR analysis. Particulars: Hepatitis C virus subtype 3a.
Test [5] concerns Nonstructural protein 5A (Hepatitis C virus), Q5L478 [UNDEFINED MUTATION]. Briefly: Inhibition of HCV GT1a NS5A L31V mutant assessed as suppression of replicon RNA level by real-time PCR analysis. Particulars: Hepatitis C virus subtype 1a.
Test [6] concerns the target T1, Nonstructural protein 5A (Hepatitis C virus). Briefly: Inhibition of HCV GT1b NS5A assessed as suppression of replicon RNA level by real-time PCR analysis. Particulars: Hepatitis C virus subtype 1b.

Positions count from the first letter of the chain named.

One may read the EC90 as the concentration at which the effect reaches the 90% level. `COC(=O)N[C@H](C(=O)N1CCC[C@H]1c1ncc(-c2ccc3c(c2)OC(c2ccc(OC)cc2)n2c-3cc3cc(-c4cnc([C@@H]5CCCN5C(=O)[C@@H](NC(=O)OC)C(C)C)[nH]4)ccc32)[nH]1)C(C)C` (stereo partly specified): the EC90 is 0.04 nM in test [1], 15 nM in test [2] and 82 nM in test [3].
Turning to `COC(=O)N[C@H](C(=O)N1C[C@H](F)C[C@H]1c1ncc(-c2cc(F)c3c(c2)OC(c2cccc(O[C@@H]4CCOC4)c2)n2c-3cc3cc(-c4cnc([C@@H]5C[C@@H](F)CN5C(=O)[C@@H](NC(=O)OC)C(C)C)[nH]4)ccc32)[nH]1)C(C)C` (mixture of isomers), the EC90 amounted to 0.04 nM in test [1]; 2 nM in test [2]; 2 nM in test [4]; 1 nM in test [3]; 7 nM in test [5].
As for `COC(=O)N[C@H](C(=O)N1CCC[C@H]1c1ncc(-c2ccc3c(c2)OC(c2cccc(OC(C)C)c2)n2c-3cc3cc(-c4cnc([C@@H]5CCCN5C(=O)[C@@H](NC(=O)OC)C(C)C)[nH]4)ccc32)[nH]1)C(C)C` (stereo partly specified), the EC90 in test [1] amounted to 0.01 nM; in test [2], 145 nM; in test [4], 0.08 nM; in test [3] it was 34 nM; in test [5] it was 0.5 nM.
As to `COC(=O)N[C@H](C(=O)N1CCC[C@H]1c1ncc(-c2ccc3c(c2)cc2n3C(c3cccc(OC(C)C)c3)Oc3cc(-c4cnc([C@@H]5C[C@@H](F)CN5C(=O)[C@@H](NC(=O)OC)C(C)C)[nH]4)cc(F)c3-2)[nH]1)C(C)C` (stereo partly specified), the EC90 in test [1] came to 0.01 nM; in test [2], 28 nM; in test [4], 0.07 nM; in test [3], 0.9 nM; in test [5] it was 0.6 nM.
For `CCOc1cccc(C2Oc3cc(-c4cnc([C@@H]5C[C@@H](F)CN5C(=O)[C@@H](NC(=O)OC)C(C)C)[nH]4)cc(F)c3-c3cc4cc(-c5cnc([C@@H]6CCCN6C(=O)[C@@H](NC(=O)OC)C(C)C)[nH]5)ccc4n32)c1` (stereo partly specified), the EC90 in test [1] came to 0.01 nM; in test [2], 17 nM; in test [4], 0.1 nM; in test [3] it was 0.4 nM.
As for `COC(=O)N[C@H](C(=O)N1CCC[C@H]1c1ncc(-c2ccc3c(c2)OCn2c-3cc3c(F)c(-c4cnc([C@@H]5CCCN5C(=O)[C@@H](NC(=O)OC)C(C)C)[nH]4)ccc32)[nH]1)C(C)C`, the EC90 in test [1] is more than 0.8 nM; in test [6], more than 0.5 nM.
For the compound `CCOc1cccc(C2Oc3cc(-c4cnc([C@@H]5C[C@@H](F)CN5C(=O)[C@@H](NC(=O)OC)C(C)C)[nH]4)cc(F)c3-c3cc4cc(-c5cnc([C@@H]6C[C@@H](F)CN6C(=O)[C@@H](NC(=O)OC)C(C)C)[nH]5)ccc4n32)c1` (stereo partly specified), the EC90 in test [1] came to 0.01 nM; in test [2], 69 nM; in test [4], 0.6 nM; in test [3], 0.2 nM; in test [5] it was 3 nM.
Taken in the same sequence, the figures for `COC(=O)N[C@H](C(=O)N1CCC[C@H]1c1ncc(-c2ccc3c(c2)OC(c2cc(Cl)cc(OC)c2)n2c-3cc3cc(-c4cnc([C@@H]5CCCN5C(=O)[C@@H](NC(=O)OC)C(C)C)[nH]4)ccc32)[nH]1)C(C)C` (mixture of isomers) were 0.03 nM, 202 nM, 0.8 nM, 15 nM and 0.2 nM.
As to `COC(=O)N[C@H](C(=O)N1C[C@H](F)C[C@H]1c1ncc(-c2cc(F)c3c(c2)OC(c2ccc(OC(F)(F)F)cc2)n2c-3cc3cc(-c4cnc([C@@H]5C[C@@H](F)CN5C(=O)[C@@H](NC(=O)OC)C(C)C)[nH]4)ccc32)[nH]1)C(C)C` (stereo partly specified), the EC90 in test [1] worked out at 0.01 nM; in test [2], 35 nM; in test [4], 1 nM; in test [3], 0.2 nM.
With `COC(=O)N[C@H](C(=O)N1CCC[C@H]1c1ncc(-c2ccc3c(c2)cc2n3C(c3cccc(OC(F)F)c3)Oc3cc(-c4cnc([C@@H]5C[C@@H](F)CN5C(=O)[C@@H](NC(=O)OC)C(C)C)[nH]4)cc(F)c3-2)[nH]1)C(C)C` (stereo partly specified), the EC90 in test [1] was 0.002 nM; in test [2] it was 22 nM; in test [4], 0.2 nM; in test [3], 0.3 nM; in test [5], 0.7 nM.
In the same order, the values of `COC(=O)N[C@H](C(=O)N1CCC[C@H]1c1ncc(-c2cc3c(c(-c4ccccc4)c2)-c2cc4cc(-c5cnc([C@@H]6CCCN6C(=O)[C@@H](NC(=O)OC)C(C)C)[nH]5)ccc4n2CO3)[nH]1)C(C)C` are 1 nM, 108 nM, 47 nM, 250 nM and 1 nM.
Taken in the same sequence, the figures for `CCOc1cccc(C2Oc3cc(-c4cnc([C@@H]5CCCN5C(=O)[C@@H](NC(=O)OC)C(C)C)[nH]4)ccc3-c3cc4cc(-c5cnc([C@@H]6CCCN6C(=O)[C@@H](NC(=O)OC)C(C)C)[nH]5)ccc4n32)c1` (stereo partly specified) were 0.02 nM, 22 nM, 0.2 nM, 16 nM and 0.9 nM.
For the compound `COC(=O)N[C@H](C(=O)N1CCC[C@H]1c1ncc(-c2ccc3c(c2)OC(c2cc(OC)cc(OC)c2)n2c-3cc3cc(-c4cnc([C@@H]5CCCN5C(=O)[C@@H](NC(=O)OC)C(C)C)[nH]4)ccc32)[nH]1)C(C)C` (stereo partly specified), the EC90 came out at 0.004 nM in test [1]; 11 nM in test [2]; 0.08 nM in test [4]; 8 nM in test [3]; 0.3 nM in test [5].
Taken in the same sequence, the figures for `COC(=O)N[C@H](C(=O)N1CCC[C@H]1c1ncc(-c2cc3c(c(C4CC4)c2)-c2cc4cc(-c5cnc([C@@H]6CCCN6C(=O)[C@@H](NC(=O)OC)C(C)C)[nH]5)ccc4n2CO3)[nH]1)C(C)C` were 0.7 nM, 454 nM, 74 nM, 890 nM and 0.7 nM.
Regarding `COC(=O)N[C@H](C(=O)N1CCC[C@H]1c1ncc(-c2cc(F)c3c(c2)OC(c2ccc(OC)cc2)n2c-3cc3cc(-c4cnc([C@@H]5CCCN5C(=O)[C@@H](NC(=O)OC)C(C)C)[nH]4)ccc32)[nH]1)C(C)C` (stereo partly specified), the concentration for an effect of 90% (EC90) was 0.01 nM in test [1], 5 nM in test [2], 3 nM in test [3] and 0.2 nM in test [5].
Taken in the same sequence, the figures for `COC(=O)N[C@H](C(=O)N1CCC[C@H]1c1ncc(-c2ccc3c(c2)cc2n3C(c3cccc(OC(F)(F)F)c3)Oc3cc(-c4cnc([C@@H]5C[C@@H](F)CN5C(=O)[C@@H](NC(=O)OC)C(C)C)[nH]4)ccc3-2)[nH]1)C(C)C` (stereo partly specified) were 0.02 nM, 48 nM, 1.7 nM and 1.8 nM.
In the case of `COC(=O)N[C@H](C(=O)N1CCC[C@H]1c1ncc(-c2cc(F)c3c(c2)OC(c2cc(OC)cc(OC)c2)n2c-3cc3cc(-c4cnc([C@@H]5CCCN5C(=O)[C@@H](NC(=O)OC)C(C)C)[nH]4)ccc32)[nH]1)C(C)C` (stereo partly specified), the EC90 worked out at 0.004 nM in test [1]; 0.6 nM in test [2]; 0.06 nM in test [4]; 3 nM in test [3]; 0.1 nM in test [5].
In the same order, the values of `COC(=O)N[C@H](C(=O)N1C[C@H](F)C[C@H]1c1ncc(-c2cc(F)c3c(c2)OC(c2cccc(OC(C)C)c2)n2c-3cc3cc(-c4cnc([C@@H]5C[C@@H](F)CN5C(=O)[C@@H](NC(=O)OC)C(C)C)[nH]4)ccc32)[nH]1)C(C)C` (stereo partly specified) are 0.01 nM, 122 nM, 1 nM, 0.1 nM and 4 nM.
For `CCOc1cccc(C2Oc3cc(-c4cnc([C@@H]5CCCN5C(=O)[C@@H](NC(=O)OC)C(C)C)[nH]4)cc(F)c3-c3cc4cc(-c5cnc([C@@H]6CCCN6C(=O)[C@@H](NC(=O)OC)C(C)C)[nH]5)ccc4n32)c1` (stereo partly specified), the EC90 in test [1] came out at 0.01 nM; in test [2], 8 nM; in test [4] it was 0.02 nM; in test [3], 2 nM; in test [5] it was 0.2 nM.
For `COC(=O)N[C@H](C(=O)N1CCC[C@H]1c1ncc(-c2cc(F)c3c(c2)OC(c2cccc(OC(C)C)c2)n2c-3cc3cc(-c4cnc([C@@H]5CCCN5C(=O)[C@@H](NC(=O)OC)C(C)C)[nH]4)ccc32)[nH]1)C(C)C` (stereo partly specified), the EC90 in test [1] turned out to be 0.01 nM; in test [2], 18 nM; in test [4], 0.05 nM; in test [3], 6 nM; in test [5] it was 0.2 nM.

The record behind these values is ChEMBL document CHEMBL4431385, “Substituted tetracyclic indole core derivatives of HCV NS5A inhibitor MK-8742” (Bioorg Med Chem Lett, 2016).
